Consider five molecules from ChEMBL document CHEMBL4261646, “Bisphosphonate Inhibitors of Mammalian Glycolytic Aldolase” (J Med Chem, 2018).

Data set [1] can be described thus: Inhibition of rabbit muscle fructose-bisphosphate aldolase using FBP as substrate and NADH by spectrophotometry based coupled enzyme assay. Also on record: species or system Oryctolagus cuniculus. The gist of the method: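 Recombinant rabbit muscle aldolase was expressed in E. coli. FBP cleavage was coupled to triose-phosphate isomerase/glycerol-3-phosphate dehydrogenase, and NADH oxidation was read at 340 nm at 25 °C. Buffer was 50 mM Tris-acetate pH 7.5 with 1 mM EDTA and 0.3 mM NADH. Reactions were started by adding enzyme. At least three independent assays.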

Data set [2] is described as follows: Inhibition of fructose-bisphosphate aldolase (unknown origin). Details: species or system Homo sapiens.
Data set [3] is described as follows: Competitive-inhibition of fructose-bisphosphate aldolase (unknown origin) using FBP as substrate and […] in presence of constant enzyme concentration by UV-Vis spectrophotometry dependent TIM/GDH coupled assay based double-reciprocal plot analysis. Also on record: species or system Homo sapiens. The essentials:
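Recombinant rabbit muscle aldolase at 0.01 μg/mL in TIM/GDH-coupled assay (NADH oxidation at 340 nm, 25 °C, Tris-acetate pH 7.5, 0.3 mM NADH).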

The nature of data set [4]: Inhibition of fructose-bisphosphate aldolase (unknown origin) using FBP as substrate and NADH preincubated for 30 mins followed by substrate addition by UV-Vis spectrophotometry based TIM/GDH coupled assay. Also on record: species or system Homo sapiens. The essentials: (§1)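 Recombinant rabbit muscle aldolase was pre-incubated for the listed time with inhibitor at 0.01–20 μM, then assayed with 10 μM FBP. Cleavage was read by TIM/GDH coupling as NADH oxidation at 340 nm, 25 °C, in 50 mM Tris-acetate pH 7.5, 1 mM EDTA, 0.3 mM NADH. IC50 was taken from a 4-parameter fit; at least three independent assays.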

Data set [5] in a line: Inhibition of fructose-bisphosphate aldolase (unknown origin) using FBP as substrate and NADH preincubated for 0 mins followed by substrate addition by UV-Vis spectrophotometry based TIM/GDH coupled assay. Details: species or system Homo sapiens. The essentials:
as §1

The nature of data set [6]: Inhibition of fructose-bisphosphate aldolase (unknown origin) using FBP as substrate and NADH preincubated for 10 mins followed by substrate addition by UV-Vis spectrophotometry based TIM/GDH coupled assay. Details: species or system Homo sapiens. The essentials:
as §1

The next data set relates to HEK293. Put plainly: Growth inhibition of HEK293 cells at 1 to 50 uM after 24 to 72 hrs by trypan blue exclusion assay. In kind it is cell-based. The settings on record: human, hek293, 50 µM. The gist of the method:
(§2)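 Cells seeded in DMEM (HeLa 3 x 10^5, HEK293 2 x 10^5 per plate) were kept at 37 °C, 5% CO2 with filter-sterilized compound for 24, 48 or 72 h. Cells were trypsinized and total counts made by Trypan blue exclusion on a hemocytometer. Student's two-tailed t-test; at least three independent experiments.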

For data set [7], the system named is HeLa. As to the kind of experiment: Growth inhibition of human HeLa cells at 50 uM after 72 hrs by trypan blue exclusion assay relative to control. The settings on record: read-out: GI. In kind it is functional. The gist of the method: as §2
Data set [8] deals with HeLa. As to the kind of experiment: Growth inhibition of human HeLa cells at 10 uM after 72 hrs by trypan blue exclusion assay relative to control. The settings on record: read-out: GI. In kind it is functional. The gist of the method: as §2
The nature of data set [9]: Slow binding inhibition of fructose-bisphosphate aldolase (unknown origin) assessed as overall inhibition constant using FBP as substrate and NADH by UV-Vis spectrophotometry dependent TIM/GDH coupled assay based Dixon plot analysis. Details: species or system Homo sapiens. The gist of the method:
(§3)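 Recombinant rabbit muscle aldolase, TIM/GDH-coupled NADH oxidation at 340 nm, 25 °C, in Tris-acetate pH 7.5 buffer with 1 mM EDTA and 0.3 mM NADH. Progress curves were recorded with 20–200 μM FBP and 0.5–75 μM inhibitor. Slow-binding constants came from non-linear regression under the Morrison–Walsh model; at least three independent assays.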

Data set [10] concerns HeLa. Put plainly: Growth inhibition of human HeLa cells assessed as transport efficiency corrected EC50 for after 72 hrs by trypan blue exclusion assay relative to control. The format is functional, cell-based.
In data set [11] the test system is HeLa. As to the kind of experiment: Growth inhibition of human HeLa cells after 72 hrs by trypan blue exclusion assay relative to control. In kind it is functional, cell-based. The essentials: as §2
Data set [12] can be described thus: Slow binding inhibition of fructose-bisphosphate aldolase (unknown origin) assessed as dibasic species population adjusted dissociation constant using FBP as substrate and NADH by UV-Vis spectrophotometry dependent TIM/GDH coupled assay based Dixon plot analysis. Details: species or system Homo sapiens. The note with it: read-out: Ki(app).
Data set [13] can be described thus: Slow binding inhibition of fructose-bisphosphate aldolase (unknown origin) assessed as dibasic species population adjusted overall inhibition constant using FBP as substrate and NADH by UV-Vis spectrophotometry dependent TIM/GDH coupled assay based Dixon plot analysis. Details: species or system Homo sapiens. The settings on record: read-out: Ki(app).
The nature of data set [14]: Slow binding inhibition of fructose-bisphosphate aldolase (unknown origin) assessed as dissociation constant using FBP as substrate and NADH by UV-Vis spectrophotometry dependent TIM/GDH coupled assay based Dixon plot analysis. Also on record: species or system Homo sapiens. The gist of the method:
as §3

Data set [15] in a line: Inhibition of fructose-bisphosphate aldolase (unknown origin) using FBP as substrate and NADH preincubated for 90 mins followed by substrate addition by UV-Vis spectrophotometry based TIM/GDH coupled assay. Details: species or system Homo sapiens. The gist of the method:
as §1

Data set [16] is described as follows: Inhibition of fructose-bisphosphate aldolase (unknown origin) using FBP as substrate and NADH preincubated for 180 mins followed by substrate addition by UV-Vis spectrophotometry based TIM/GDH coupled assay. Details: species or system Homo sapiens. The essentials: as §1
The test system of data set [17] is HeLa. As to the kind of experiment: Growth inhibition of human HeLa cells at 1 to 50 uM after 24 to 72 hrs by trypan blue exclusion assay. In kind it is functional, cell-based. The essentials: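 HeLa cells were seeded at 3 x 10^5 cells/plate and grown in DMEM at 37 °C/5% CO2 with filter-sterilized inhibitor for 24, 48 or 72 h. Cells were trypsinized (0.25%), pelleted and resuspended. Total cells were counted by Trypan blue exclusion on a hemocytometer. At least three independent experiments; Student's two-tailed t-test.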

Data set [18] in a line: Dual competitive-inhibition of fructose-bisphosphate aldolase (unknown origin) using FBP as substrate and […] in presence of constant enzyme concentration by UV-Vis spectrophotometry dependent TIM/GDH coupled assay based double-reciprocal plot analysis. Also on record: species or system Homo sapiens. The gist of the method: (§4)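 Recombinant rabbit muscle aldolase was expressed in E. coli BL21-SI. Cleavage of FBP was coupled to TIM/GDH, and NADH oxidation was followed at 340 nm at 25 °C. Buffer was 50 mM Tris-acetate pH 7.5 with 1 mM EDTA and 0.3 mM NADH. Initial rates were fitted to a two-site reversible linear competitive model. At least three independent assays.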

Data set [19] in a line: Dual competitive-inhibition of fructose-bisphosphate aldolase (unknown origin) assessed as inhibition constant for two competitive binding sites in enzyme active site using FBP as substrate and […] in presence of constant enzyme concentration by UV-Vis spectrophotometry dependent TIM/GDH coupled assay based double-reciprocal plot analysis. Also on record: species or system Homo sapiens. The essentials:
as §4

Active and inactive are the calls of the source. No cut-off for these calls is given here.

In turn, `O=C(COP(=O)(O)O)[C@@H](O)[C@@H](O)[C@H](O)COP(=O)(O)O` returned a Ki in data set [1] of 120000 nM.
As for `O=P(O)(O)Oc1ccc2cc(OP(=O)(O)O)ccc2c1`, the Ki in data set [2] and in data set [3] was 280 nM each time.
The term IC50 denotes the concentration at which inhibition is half-maximal. Lower therefore signals higher potency. The term EC50 denotes the concentration that produces a half-maximal response. For the molecule `O=P([O-])([O-])Oc1ccc2cc(C(P(=O)([O-])[O-])P(=O)([O-])[O-])ccc2c1.[Li+].[Li+].[Li+].[Li+].[Li+].[Li+]`, the IC50 in [4] is 130 nM; in [5], 670 nM; in data set [6], 170 nM; in data set [15] it was 60 nM; in data set [16], 68 nM. In addition, the “growth inhibition (GI)” value with HEK293 is recorded as “Non-Toxic”. Moreover, the inhibition of growth at 50 µM with HeLa [7] was determined as 50%. Moreover, the inhibition of growth at 10 µM in the data set with HeLa [8] is 30%. The Ki came out at 38 nM in data set [9], 56 nM in data set [12], 7.6 nM in data set [13] and 280 nM in data set [14]. Besides, the EC50 in the data set on HeLa [10] stood at 75 nM; with HeLa [11], 50000 nM.
As for `O=P(O)(O)Oc1ccc(C(P(=O)(O)O)P(=O)(O)O)cc1`, the “growth inhibition (GI)” value with HeLa [17] was “inactive”. In addition, in data set [3], the Ki stood at 42000 nM.
As to `O=P(O)(O)C(c1ccc2cc(O)ccc2c1)P(=O)(O)O`, the Ki in data set [18] amounted to 13000 nM; in data set [19], 9000 nM.
